Results as given in ChEMBL document CHEMBL1155299, “Design, syntheses, and evaluation of Taspase1 inhibitors” (Bioorg Med Chem Lett, 2009).
Activity calls are given as the source filed them. The rule behind the calls is not given here. Peptide text beside a SMILES is read from it.

Legend:
[1] = target: T1, Threonine aspartase 1 (Homo sapiens) (UniProt Q9H6P5); experiment: Inhibition of recombinant Taspase 1 assessed as loss of processing and accumulation of full length p45 fragment by radiographic in vitro cleavage assay added 30 mins before translated p45MLL
T1 sequence (whole entry): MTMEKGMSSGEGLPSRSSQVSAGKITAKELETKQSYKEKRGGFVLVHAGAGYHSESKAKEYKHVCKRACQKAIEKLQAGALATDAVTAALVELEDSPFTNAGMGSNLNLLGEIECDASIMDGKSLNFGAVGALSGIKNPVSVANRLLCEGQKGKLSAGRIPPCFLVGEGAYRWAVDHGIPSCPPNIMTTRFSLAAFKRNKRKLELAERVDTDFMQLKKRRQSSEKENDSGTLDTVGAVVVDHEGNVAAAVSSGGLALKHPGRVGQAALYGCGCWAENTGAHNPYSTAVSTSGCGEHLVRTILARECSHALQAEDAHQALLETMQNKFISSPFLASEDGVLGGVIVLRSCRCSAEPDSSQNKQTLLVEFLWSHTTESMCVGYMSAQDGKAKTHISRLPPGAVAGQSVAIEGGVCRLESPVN
Procedure, shortened: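 Substrate was a p45MLL fragment (residues 2,500–2,800) with the CS1 site mutated to block cleavage there. It was made by in vitro translation as 35S-labelled protein, exposed to Taspase1, and cleavage was followed by radiography.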

[2] = target: T2, Threonine aspartase 1 (Homo sapiens, UniProt Q9H6P5); experiment: Inhibition of recombinant Taspase 1 assessed as accumulation of emitted fluorescence by FRET assay
T2 sequence (Q9H6P5 whole entry): T1 sequence (whole entry)

[3] = target: T1, Threonine aspartase 1 (Homo sapiens); experiment: Inhibition of recombinant Taspase 1 assessed as accumulation of emitted fluorescence at 100 uM by FRET assay

| Activity [1] | IC50 [2] [µM] | Activity [3] | SMILES |
| --- | --- | --- | --- |
| Active | 63.4 | – | CC[C@H](C)[C@H](NC(C)=O)C(=O)N[C@@H](CO)C(=O)N[C@@H](CCC(N)=O)C(=O)N[C@@H](CC(C)C)C(=O)N[C@@H](C/C=C/C(C)=O)C(=O)O (HELM PEPTIDE1{[ac].I.S.Q.L.[CC(=O)/C=C/C[C@H](N[*:1])C(=O)O]}$$$$V2.0) |
| Active | > 100 | – | CC[C@H](C)[C@H](NC(C)=O)C(=O)N[C@@H](CO)C(=O)N[C@@H](CCC(N)=O)C(=O)N[C@@H](CC(C)C)C(=O)N[C@@H](C/C=C/S(C)(=O)=O)C(=O)O (HELM PEPTIDE1{[ac].I.S.Q.L.[CS(=O)(=O)/C=C/C[C@H](N[*:1])C(=O)O]}$$$$V2.0) |
| Active | – | – | CC[C@H](C)[C@H](NC(C)=O)C(=O)N[C@@H](CO)C(=O)N[C@@H](CCC(N)=O)C(=O)N[C@@H](CC(C)C)C(=O)N[C@H](/C=C/S(C)(=O)=O)CC(=O)O (HELM PEPTIDE1{[ac].I.S.Q.L.[CS(=O)(=O)/C=C/[C@H](CC(=O)O)N[*:1]]}$$$$V2.0) |
| – | – | inactive | CCCC[C@H](NC(=O)[C@H](CC(C)C)NC(=O)[C@H](CCC(N)=O)NC(=O)[C@H](CO)NC(=O)[C@@H](NC(C)=O)[C@@H](C)CC)C(=O)O (HELM PEPTIDE1{[ac].I.S.Q.L.[Nle]}$$$$V2.0) |

The next lines start with the molecule.

| SMILES | Activity [1] | IC50 [2] [µM] | Activity [3] |
| --- | --- | --- | --- |
| CC[C@H](C)[C@H](NC(C)=O)C(=O)N[C@@H](CO)C(=O)N[C@@H](CCC(N)=O)C(=O)N[C@@H](CC(C)C)C(=O)N[C@@H](CC(=O)C1(C)CO1)C(=O)O (some centres undefined) (HELM PEPTIDE1{[ac].I.S.Q.L.[CC1(C(=O)C[C@H](N[*:1])C(=O)O)CO1]}$$$$V2.0) | Active | – | – |
| CC[C@H](C)[C@H](NC(C)=O)C(=O)N[C@@H](CO)C(=O)N[C@@H](CCC(N)=O)C(=O)N[C@@H](CC(C)C)C(=O)NC1CB(O)OC1=O (some centres undefined) (HELM PEPTIDE1{[ac].I.S.Q.L.[O=C1OB(O)CC1N[*:1]]}$$$$V2.0) | – | – | inactive |
| CCCC[C@H](NC(=O)[C@H](CC(C)C)NC(=O)[C@H](CCC(N)=O)NC(C)=O)C(=O)O (HELM PEPTIDE1{[ac].Q.L.[Nle]}$$$$V2.0) | – | – | inactive |
